For 31 compounds, Activity and IC50 results are on record in ChEMBL document CHEMBL1137508, “Pentacyclic triterpenes. Part 5: synthesis and SAR study of corosolic acid derivatives as inhibitors of glycogen phosphorylases” (Bioorg Med Chem Lett, 2007).

Molecules are shown by their SMILES. The source made the active and inactive calls. No cut-off for these calls is given here.

The species entered for the first assay is Oryctolagus cuniculus. The experiment in a line: (§1) Inhibition of rabbit muscle glycogen phosphorylase a. The essentials: (§2)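 Rabbit muscle glycogen phosphorylase a activity was measured in the glycogen-synthesis direction by quantifying phosphate released from glucose-1-phosphate. Values are means of three experiments.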
Regarding `C[C@H]1[C@H](C)CC[C@]2(C(=O)O)CC[C@]3(C)C(=CC[C@@H]4[C@@]5(C)C[C@@H](OC(=O)CCC(=O)O)[C@H](OC(=O)CCC(=O)O)C(C)(C)[C@@H]5CC[C@]43C)[C@H]12`, the outcome was inactive.
For the compound `C[C@H]1[C@H](C)CC[C@]2(C(=O)OCC(=O)O)CC[C@]3(C)C(=CC[C@@H]4[C@@]5(C)C[C@@H](O)[C@H](O)C(C)(C)[C@@H]5CC[C@]43C)[C@H]12`, the result was inactive.

Biological target in a further assay: not listed separately
The description is as §1. Set-up: species or system Oryctolagus cuniculus. The essentials:
as §2
`CC(=O)O[C@@H]1C[C@]2(C)[C@H]3CC=C4[C@@H]5[C@@H](C)[C@H](C)CC[C@]5(C(=O)O)CC[C@@]4(C)[C@]3(C)CC[C@H]2C(C)(C)[C@H]1OC(C)=O`: the IC50 – broadly, the midpoint of a concentration-inhibition curve – was found to be 35 µM.
The compound `C[C@H]1[C@H](C)CC[C@]2(C(=O)OCc3ccccc3)CC[C@]3(C)C(=CC[C@@H]4[C@@]5(C)C[C@@H](OS(C)(=O)=O)[C@H](O)C(C)(C)[C@@H]5CC[C@]43C)[C@H]12` returned a 50% inhibitory concentration (IC50) of 43.4 µM.
`C[C@H]1[C@H](C)CC[C@]2(C(=O)O)CC[C@]3(C)C(=CC[C@@H]4[C@@]5(C)C[C@@H](OC(=O)c6ccccc6)[C@H](O)C(C)(C)[C@@H]5CC[C@]43C)[C@H]12` gave an IC50 of 5.1 µM.
`CC(=O)O[C@@H]1C[C@]2(C)[C@H]3CC=C4[C@@H]5[C@@H](C)[C@H](C)CC[C@]5(C(=O)O)CC[C@@]4(C)[C@]3(C)CC[C@H]2C(C)(C)[C@H]1O`: the half-maximal inhibitory concentration (IC50) amounted to 37.7 µM.
Still for that read-out and setting: to `CCCOC(=O)[C@]12CC[C@@H](C)[C@H](C)[C@H]1C1=CC[C@@H]3[C@@]4(C)C[C@@H](O)[C@H](O)C(C)(C)[C@@H]4CC[C@@]3(C)[C@]1(C)CC2` belongs 82.5 µM; to `CC(=O)OC[C@H]1O[C@@H](OC(=O)[C@]23CC[C@@H](C)[C@H](C)[C@H]2C2=CC[C@@H]4[C@@]5(C)C[C@@H](O)[C@H](O)C(C)(C)[C@@H]5CC[C@@]4(C)[C@]2(C)CC3)[C@H](OC(C)=O)[C@@H](OC(C)=O)[C@@H]1OC(C)=O`, 373 µM.
In turn, `CCCC(=O)O[C@@H]1C[C@]2(C)[C@H]3CC=C4[C@@H]5[C@@H](C)[C@H](C)CC[C@]5(C(=O)O)CC[C@@]4(C)[C@]3(C)CC[C@H]2C(C)(C)[C@H]1OC(=O)CCC` came in with a half-inhibitory concentration (IC50) of 78.7 µM.
On to `CCCC(=O)O[C@@H]1C[C@]2(C)[C@H]3CC=C4[C@@H]5[C@@H](C)[C@H](C)CC[C@]5(C(=O)O)CC[C@@]4(C)[C@]3(C)CC[C@H]2C(C)(C)[C@H]1O`, for which the IC50 came to 77.9 µM.
On the same count and under the same terms, to `C[C@H]1[C@H](C)CC[C@]2(C(=O)OCc3ccccc3)CC[C@]3(C)C(=CC[C@@H]4[C@@]5(C)C=C(O)C(=O)C(C)(C)[C@@H]5CC[C@]43C)[C@H]12` belongs 7.31 µM; to `C[C@H]1[C@H](C)CC[C@]2(C(=O)O[C@@H]3O[C@H](CO)[C@@H](O)[C@H](O)[C@H]3O)CC[C@]3(C)C(=CC[C@@H]4[C@@]5(C)C[C@@H](O)[C@H](O)C(C)(C)[C@@H]5CC[C@]43C)[C@H]12`, 106 µM; to `C[C@H]1[C@H](C)CC[C@]2(C(=O)O)CC[C@]3(C)C(=CC[C@@H]4[C@@]5(C)C[C@@H](O)[C@@H](O)C(C)(C)[C@@H]5CC[C@]43C)[C@H]12` [PYGENIC ACID A], 212 µM.
Compound `CCC(=O)O[C@@H]1C[C@]2(C)[C@H]3CC=C4[C@@H]5[C@@H](C)[C@H](C)CC[C@]5(C(=O)O)CC[C@@]4(C)[C@]3(C)CC[C@H]2C(C)(C)[C@H]1OC(=O)CC` had an IC50 of 73.7 µM.
`CCCCCC(=O)O[C@@H]1C[C@]2(C)[C@H]3CC=C4[C@@H]5[C@@H](C)[C@H](C)CC[C@]5(C(=O)O)CC[C@@]4(C)[C@]3(C)CC[C@H]2C(C)(C)[C@H]1O` yielded an IC50 of 3.26 µM.
`C=CCOC(=O)[C@]12CC[C@@H](C)[C@H](C)[C@H]1C1=CC[C@@H]3[C@@]4(C)C[C@@H](O)[C@H](O)C(C)(C)[C@@H]4CC[C@@]3(C)[C@]1(C)CC2`: the IC50 stood at 91.2 µM.
The compound `C[C@H]1[C@H](C)CC[C@]2(C(=O)OCc3ccccc3)CC[C@]3(C)C(=CC[C@@H]4[C@@]5(C)C[C@H](O)[C@H](O)C(C)(C)[C@@H]5CC[C@]43C)[C@H]12` yielded an IC50 of 108 µM.
`C[C@H]1[C@H](C)CC[C@]2(C(=O)OCc3ccccc3)CC[C@]3(C)C(=CC[C@@H]4[C@@]5(C)C[C@@H](O)[C@@H](O)C(C)(C)[C@@H]5CC[C@]43C)[C@H]12` displayed an IC50 of 324 µM.
On the same count and under the same terms, to `C[C@H]1[C@H](C)CC[C@]2(C(=O)OCc3ccccc3)CC[C@]3(C)C(=CC[C@@H]4[C@@]5(C)C[C@@H]6OC6C(C)(C)[C@@H]5CC[C@]43C)[C@H]12` (single isomer, unassigned) belongs 69.5 µM; to `C[C@H]1[C@H](C)CC[C@]2(C(=O)O)CC[C@]3(C)C(=CC[C@@H]4[C@@]5(C)C[C@@H](O)[C@H](O)C(C)(C)[C@@H]5CC[C@]43C)[C@H]12` [COROSOLIC ACID], 20 µM; to `COC(=O)[C@]12CC[C@@H](C)[C@H](C)[C@H]1C1=CC[C@@H]3[C@@]4(C)C[C@@H](O)[C@H](O)C(C)(C)[C@@H]4CC[C@@]3(C)[C@]1(C)CC2` [COROSOLIC ACID METHYL ESTER], 33.7 µM.
As to `C[C@H]1[C@H](C)CC[C@]2(C(=O)OCn3cccn3)CC[C@]3(C)C(=CC[C@@H]4[C@@]5(C)C[C@@H](O)[C@H](O)C(C)(C)[C@@H]5CC[C@]43C)[C@H]12`, half-maximal inhibition (IC50) required 62.1 µM.
On to `C[C@H]1[C@H](C)CC[C@]2(C(=O)OCc3ccccc3)CC[C@]3(C)C(=CC[C@@H]4[C@@]5(C)C[C@@H](OC(=O)CCC(=O)O)[C@H](OC(=O)CCC(=O)O)C(C)(C)[C@@H]5CC[C@]43C)[C@H]12`, for which the IC50 was found to be 722 µM.
As for `CCCCOC(=O)[C@]12CC[C@@H](C)[C@H](C)[C@H]1C1=CC[C@@H]3[C@@]4(C)C[C@@H](O)[C@H](O)C(C)(C)[C@@H]4CC[C@@]3(C)[C@]1(C)CC2`, the IC50 is 92.1 µM.
Compound `C[C@H]1[C@H](C)CC[C@]2(C(=O)O)CC[C@]3(C)C(=CC[C@@H]4[C@@]5(C)C[C@H](O)[C@H](O)C(C)(C)[C@@H]5CC[C@]43C)[C@H]12` had an IC50 of 116 µM.
Same read-out and setting: to `Cc1ccc(S(=O)(=O)O[C@@H]2C[C@]3(C)[C@H]4CC=C5[C@@H]6[C@@H](C)[C@H](C)CC[C@]6(C(=O)OCc6ccccc6)CC[C@@]5(C)[C@]4(C)CC[C@H]3C(C)(C)[C@H]2O)cc1` belongs 444 µM; to `C[C@H]1[C@H](C)CC[C@]2(C(=O)OCc3ccccc3)CC[C@]3(C)C(=CC[C@@H]4[C@@]5(C)C[C@@H](O)[C@H](O)C(C)(C)[C@@H]5CC[C@]43C)[C@H]12`, 41.2 µM; to `C[C@H]1[C@H](C)CC[C@]2(C(=O)OCc3ccccc3)CC[C@]3(C)C(=CC[C@@H]4[C@@]5(C)C[C@@H](O)C(=O)C(C)(C)[C@@H]5CC[C@]43C)[C@H]12`, 31.8 µM.
`CCC(=O)O[C@@H]1C[C@]2(C)[C@H]3CC=C4[C@@H]5[C@@H](C)[C@H](C)CC[C@]5(C(=O)O)CC[C@@]4(C)[C@]3(C)CC[C@H]2C(C)(C)[C@H]1O` had an IC50 of 96.7 µM.
For the compound `CCOC(=O)COC(=O)[C@]12CC[C@@H](C)[C@H](C)[C@H]1C1=CC[C@@H]3[C@@]4(C)C[C@@H](O)[C@H](O)C(C)(C)[C@@H]4CC[C@@]3(C)[C@]1(C)CC2`, half-maximal inhibition (IC50) required 102 µM.
In the case of `CCOC(=O)[C@]12CC[C@@H](C)[C@H](C)[C@H]1C1=CC[C@@H]3[C@@]4(C)C[C@@H](O)[C@H](O)C(C)(C)[C@@H]4CC[C@@]3(C)[C@]1(C)CC2`, the IC50 was found to be 46.7 µM.
